NR2E3 ag-1: NR2E3 agonists in two-hybrid cells, primary screen, cell-based, luminescence, CHO-S, Gal4-NCOR/VP16-NR2E3; actives 0.35% (n = 360,000); luciferase; inhibition of corepressor binding, % at 3.98 µM; Photoreceptor-specific nuclear receptor (Homo sapiens), Q9Y5X4;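 active = inhibition above the mean of all tested compounds plus 3 SD, cut at about 70% in these data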;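 note: 0% = DMSO with NR2E3 transfected cells and 100% = cells lacking NR2E3 construct; higher means lower luciferase signal from less NR2E3 corepressor binding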
Target sequence (Q9Y5X4 whole entry, looked up, the tested form may be a part): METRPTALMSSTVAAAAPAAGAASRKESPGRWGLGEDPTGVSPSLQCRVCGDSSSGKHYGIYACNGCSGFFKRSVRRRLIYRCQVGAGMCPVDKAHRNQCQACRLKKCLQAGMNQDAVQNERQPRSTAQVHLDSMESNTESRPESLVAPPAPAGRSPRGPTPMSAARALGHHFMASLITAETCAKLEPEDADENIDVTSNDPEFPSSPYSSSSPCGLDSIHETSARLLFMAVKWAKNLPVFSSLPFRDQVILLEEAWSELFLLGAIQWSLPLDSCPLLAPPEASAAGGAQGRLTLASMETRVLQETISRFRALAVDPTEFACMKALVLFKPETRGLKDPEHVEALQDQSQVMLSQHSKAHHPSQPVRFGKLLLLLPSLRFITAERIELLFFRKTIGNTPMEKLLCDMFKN
MC4R antag cAMP: MC4R antagonists of cAMP signaling, primary screen, cell-based, TR-FRET, antagonist arm of biased-ligand search. MC4R-expressing cells, MTII-stimulated cAMP, LANCE TR-FRET. inhibition, % at 6.5 µM. actives 0.48% (n = 360,000). AID 540295, 2011;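 active = inhibition above its plate's cutoff, the mean of tested wells on that plate plus 3 SD, cut at about 29% in these data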;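 note: 0% = Melanotan II alone and 100% = Melanotan II plus saturating MCL0020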
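system = U2OS cells with stable human MC4R expression | also added = Melanotan II challenge after compound preincubation | dosing = one concentration, 6.5 µM nominal | incubation = compound 30 min, challenge 1 h, detection 1 h | measured by = TR-FRET with Eu-cAMP and labeled anti-cAMP, 671 nm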
Rev-erbA mod: modulators of Rev-erb alpha DNA binding, primary screen, biochemical, FITC-DNA, fluorescence polarization, uHTS. Nuclear receptor subfamily 1 group D member 1 (Homo sapiens), P20393. Rev-erbα–FITC-DNA binding, 90 min. activity, % at 10 µM. actives 0.79% (n = 370,000);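 active = activity above about 14%, limit read from the data; passing the limit was not always enough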;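 note: 0% = DMSO wells with 35 nM protein and 100% = DMSO wells with 750 nM protein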
MC4R ag barr: MC4R agonists recruiting beta-arrestin, primary screen, cell-based, luminescence, agonist arm of biased-ligand search; AID 540308, 2011; U2OS MC4R beta-arrestin complementation; percent of melanotan II response, DMSO zero; activation, % at 8.9 µM; Melanocortin receptor 4 (Homo sapiens), P32245; actives 0.98% (n = 360,000);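 active = activation above a per-plate cutoff, the mean activation of sample wells on that plate plus 3 SD, cut at about 8% in these data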
NR2E3 ag-2: inhibitors of NR2E3-RetCOR corepressor binding, primary screen, NR2E3 agonist project, biochemical, TR-FRET, GST-NR2E3, biotin-RetCOR. Photoreceptor-specific nuclear receptor (Homo sapiens), Q9Y5X4. 1536-well. inhibition of corepressor binding, % at 4.78 µM. actives 0.12% (n = 320,000);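 active = percent inhibition above the cutoff of mean plus 3 SD of all tested compounds, set per screening campaign, cut at about 20% in these data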;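 note: 0% = DMSO wells and 100% = biotin wells as full block of FRET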
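Format: 1536-well format; test system: GST-NR2E3 and biotin-RetCOR proteins; read-out basis: percent inhibition of TR-FRET ratio; timing: 5 h incubation at 4 °C; detection: time-resolved FRET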
PG9 Ab binder: binders of HIV-1 gp120 antibody PG9, primary screen, biochemical, TR-FRET | HIV-1 gp120 / PG9 antibody interaction | TR-FRET gp120-PG9 antibody binding | inhibition, % at 6.7 µM | actives 0.43% (n = 360,000) | AID 624416, 2012; in the data active = inhibition above about 8.5%
NR2E3 ag conf: NR2E3 agonist confirmation in cells, cell-based, luminescence, CHO-S two-hybrid | shares compounds with NR2E3 ag-1 | CHO-S mammalian two-hybrid NR2E3-NCOR, luciferase luminescence | inhibition, % at 3.98 µM | actives 51% (n = 2,300) | AID 624378, 2012;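 active = average inhibition above a cutoff equal to the mean inhibition of all tested compounds plus one SD, cut at about 70% in these data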;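 note: 0% = DMSO in NR2E3 cells and 100% = DMSO in cells lacking NR2E3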
VP16 counter: GAL4-VP16 reporter modulators, confirmation, counter-screen for NR2E3 agonist project, cell-based, luminescence, CHO-S, high throughput | actives 29% (n = 2,300) | inhibition, % at 3.98 µM | shares compounds with NR2E3 ag-1 | CHO-S GAL4-VP16 luciferase reporter;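 active = mean inhibition above a cutoff equal to the average over all tested compounds plus one standard deviation, cut at about 70% in these data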;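 note: luciferase from a UAS reporter driven by GAL4-VP16 transactivation; 0% = DMSO with VP16-transfected cells and 100% = DMSO with cells lacking VP16; higher means less reporter light so more repression of VP16 activity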
An asterisk follows results filed as active; nt = not tested or not shown. An excerpt weighted towards active compounds, which were near 2.7% of everything screened.

SMILES	NR2E3 ag-1	MC4R antag cAMP	Rev-erbA mod	MC4R ag barr	NR2E3 ag-2	PG9 Ab binder	NR2E3 ag conf	VP16 counter
Cc1cccc(C)c1N1CCN(C(c2cc3ccccc3o2)c2nnnn2C(C)(C)C)CC1 (centres undefined)	75*	nt	nt	nt	nt	nt	84*	67
Cc1cc(OCc2cc(C(=O)N3CCN(C)C(=O)[C@@H]3C)no2)cc(C)c1Cl	48	9	0	0	-1	0	47	20
CCOc1ccc(NC(=O)COC(=O)c2ccc(S(=O)(=O)N3CCOCC3)cc2)cc1	-21	-5	0	-2	nt	1	nt	nt
Cc1ccc(OCC(=O)N/N=C/c2ccc3c(c2)OCO3)cc1C	-11	5	-2	2	nt	0	nt	nt
CC[C@H](C)[C@@H]1NC(=O)[C@@H](CC(C)C)NC(=O)[C@H](C(C)C)NC(=O)[C@H]2CSSC[C@H](NC1=O)C(=O)N2	102*	nt	4	nt	nt	-4	100*	98*
COc1cc2c(cc1[N+](=O)[O-])-c1ccccc1C2	-22	-9	0	4	nt	-1	nt	nt
Cc1ccc2oc(/N=C(\N)NC(=O)C(C)(C)C)nc2c1	91*	-2	5	3	3	0	92*	66
CN(CC(=O)NCC(=O)Nc1ccc(F)cc1)CC(=O)Nc1ccc(Cl)c(C(F)(F)F)c1	-14	6	2	0	nt	-1	nt	nt
NS(=O)(=O)c1ccc(NC(=S)NC(=O)c2cccs2)cc1	-19	-2	1	-1	2	-1	nt	nt
COc1ccc(CCn2c(C)c(C(C)=O)c(C(C)=O)c2C)cc1OC	-17	-1	2	1	-2	1	nt	nt
CC1C(=O)N(Cc2cn(CC3CCCCC3)nn2)CCS(=O)(=O)N1Cc1ccc(-c2ccc(Cl)c(Cl)c2)cc1 (centres undefined)	5	4	3	0	nt	1	nt	nt
c1ccc2[nH]c(CSc3nnc(-c4ccncc4)o3)nc2c1	70*	-4	0	-1	0	0	-30	10
O=C(NCC1CCCO1)c1nn2c(C(F)(F)F)cc(-c3cccs3)nc2c1Cl (centres undefined)	-16	1	-3	1	5	-2	nt	nt
COc1cccc(CNS(=O)(=O)c2ccc3c(c2)CC(C)N3C(=O)C2CC2)c1 (centres undefined)	61	3	4	-2	0	-1	56	36
CCC(C)c1ccccc1OCCCCN1CCCC1 (centres undefined)	-56	-2	2	0	1	0	nt	nt
Cc1nn(C)cc1/C=N/NC(=O)c1ccc2c(c1)OCO2	-60	3	2	-2	-2	-1	nt	nt
Cc1ccc(NC(=O)c2cc(=O)[nH]c3ccc(S(=O)(=O)N4CCOCC4)cc23)cc1	-9	4	4	-5	3	-2	nt	nt
O=C1N(c2ccccc2)C[C@@H]2C[C@@H](c3cc4ccccc4o3)N3CCC[C@@]123	78*	12	-1	-1	nt	0	99*	85*
O=C(c1cc(COc2ccc(F)cc2Cl)on1)N1CCN(C2CCCCC2)C(=O)C1	57	-4	-4	2	-1	0	16	24
CC(C)c1ccc(-c2nc3ccccc3s2)cc1	88*	12	-4	2	3	0	71*	58
CCC(C)NS(=O)(=O)c1ccc(S(=O)(=O)N2CCCC3(CCCCC3)C2)cc1 (centres undefined)	85*	1	9	2	-5	1	89*	73*
OC(c1ccc(F)c(F)c1)c1nc(-c2ccncc2)cs1 (centres undefined)	28	4	5	0	nt	0	nt	nt
CCC(=O)c1cn(CC(=O)O)c2ccccc12	0	1	-5	2	2	-2	nt	nt
C=CCn1c2ccccc2c2nnc(SCCN3CCCCC3)nc21	21	4	-3	-1	2	-2	nt	nt
CCOc1cc(/C=N/Nc2cc(C)nc(-n3nc(C)cc3C)n2)ccc1O	90*	-13	-13	-1	0	-1	3	-11
SMILES	NR2E3 ag-1	MC4R antag cAMP	Rev-erbA mod	MC4R ag barr	NR2E3 ag-2	PG9 Ab binder	NR2E3 ag conf	VP16 counter
CC(C)Oc1ccc(CCC(=O)NNC(=S)Nc2ccccc2)cc1	-1	23	4	-3	4	0	nt	nt
CSc1ccccc1CNc1nc(NCC2CC2)nc2ccsc12	72*	-10	10	0	nt	1	60	47
Cc1nc2c(-c3ccc(F)cc3)cnn2c(N)c1-c1ccccc1	77*	4	12	-1	2	-1	48	12
Cc1cccc(NC(=O)CN2C(=O)N/C(=C\c3ccccc3OCc3ccc(C(=O)O)cc3)C2=O)c1	-9	-1	6	-2	2	-1	nt	nt
CC(C)COC(=O)NCCOC(=O)Nc1cccc(Cl)c1	73*	5	1	-2	0	0	89*	72*
C=CCN(C(=O)c1csnn1)C(C(=O)NC1CCCC1)c1ccc(Cl)cc1 (centres undefined)	-15	10	1	-2	5	-2	nt	nt
COc1ccc(COc2cc(-c3cccc(OC)c3)nc3ccc(NC(=O)c4ccc(OC)cc4)cc23)cc1	-43	-3	-5	-1	-8	-2	nt	nt
CC(=O)N1c2ccc(S(=O)(=O)N3CCC(C(=O)N4CCN(c5ccc(Cl)cc5)CC4)CC3)cc2CC1C (centres undefined)	65	3	-9	-3	2	-2	77*	68
Cc1ccc(Cl)cc1N1CCN(C(=O)C2CCN(S(=O)(=O)c3cccnc3)CC2)CC1	52	-4	2	2	0	-1	53	40
COc1ccc(C2/C(=C(/O)c3ccc(F)cc3)C(=O)C(=O)N2CCCN(C)C)cc1 (centres undefined)	-18	9	-1	0	nt	-2	nt	nt
OCC1OC(n2ccc3c(NO)ncnc32)C(O)C1O (centres undefined)	102*	8	-2	0	nt	-5	99*	93*
